Data set [1] addresses T1, Amine oxidase [flavin-containing] A (Homo sapiens, UniProt P21397).
T1 sequence (P21397 whole entry): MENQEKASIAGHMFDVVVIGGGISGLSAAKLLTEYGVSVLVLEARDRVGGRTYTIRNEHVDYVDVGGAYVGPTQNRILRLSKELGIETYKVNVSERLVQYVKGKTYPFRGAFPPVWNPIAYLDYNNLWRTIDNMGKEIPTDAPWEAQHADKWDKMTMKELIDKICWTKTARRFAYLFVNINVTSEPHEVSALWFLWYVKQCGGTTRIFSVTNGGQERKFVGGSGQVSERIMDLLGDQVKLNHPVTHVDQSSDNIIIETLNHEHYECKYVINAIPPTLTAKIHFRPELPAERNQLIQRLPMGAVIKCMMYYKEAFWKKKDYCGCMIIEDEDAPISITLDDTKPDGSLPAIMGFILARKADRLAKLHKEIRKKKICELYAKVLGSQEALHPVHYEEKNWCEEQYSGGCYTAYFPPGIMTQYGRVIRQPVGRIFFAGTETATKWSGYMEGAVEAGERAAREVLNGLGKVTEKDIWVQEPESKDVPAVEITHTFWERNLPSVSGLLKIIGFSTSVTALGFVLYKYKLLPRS
Kind of data set: Inhibition of human recombinant MAO-A assessed as hydrogen peroxide production at 20 uM. A digest of the protocol:
(§1)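 Recombinant hMAO-A or hMAO-B microsomes came from baculovirus-infected BTI-TN-5B1-4 insect cells. Enzyme was set to 165 pmol p-tyramine/min (A 1.1 µg, B 7.5 µg protein). It was preincubated with compound in 0.05 M sodium phosphate, pH 7.4, for 15 min at 37 °C. Final 200 µM Amplex Red, 1 U/mL HRP and 1 mM p-tyramine started the reaction. H2O2 was read as resorufin fluorescence (ex 545/em 590 nm) over 15 min at 37 °C against vehicle controls.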

The species named for another data set is Homo sapiens. Nature of the data set: Selectivity index, ratio of inhibition of human recombinant MAO-A at 20 uM or 50 uM to IC50 for human recombinant MAO-B.
For data set [2], the target named is T2, Amine oxidase [flavin-containing] B (Homo sapiens, UniProt P27338).
T2 sequence (P27338 whole entry): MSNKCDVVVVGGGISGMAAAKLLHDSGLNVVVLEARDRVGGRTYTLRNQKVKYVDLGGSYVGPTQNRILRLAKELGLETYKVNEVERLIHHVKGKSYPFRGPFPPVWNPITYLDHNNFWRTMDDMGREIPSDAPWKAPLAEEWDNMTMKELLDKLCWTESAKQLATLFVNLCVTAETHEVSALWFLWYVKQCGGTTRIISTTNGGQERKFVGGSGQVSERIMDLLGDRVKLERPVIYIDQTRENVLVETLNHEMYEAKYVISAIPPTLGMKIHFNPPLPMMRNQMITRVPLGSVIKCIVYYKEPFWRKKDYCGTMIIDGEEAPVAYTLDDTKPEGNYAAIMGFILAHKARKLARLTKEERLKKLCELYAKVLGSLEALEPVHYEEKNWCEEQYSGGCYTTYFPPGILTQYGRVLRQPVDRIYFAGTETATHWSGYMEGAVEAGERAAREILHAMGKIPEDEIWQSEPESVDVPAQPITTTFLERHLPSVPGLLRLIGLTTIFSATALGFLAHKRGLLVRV

Data set [3] concerns the target T2, Amine oxidase [flavin-containing] B. Nature of the data set: Inhibition of human recombinant MAO-B assessed as hydrogen peroxide production at 1 mM. A digest of the protocol:
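Microsomal recombinant hMAO-B (baculovirus-infected BTI-TN-5B1-4 insect cells; 7.5 µg protein) preincubated with drug in 0.05 M sodium phosphate, pH 7.4, 15 min, 37 °C. Started with (final) 200 µM Amplex Red, 1 U/mL horseradish peroxidase, 1 mM p-tyramine. H2O2 read as resorufin fluorescence (ex 545/em 590 nm) over 15 min at 37 °C. Vehicle controls; five experiments.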

Data set [4] concerns the target T1, Amine oxidase [flavin-containing] A. Kind of data set: Inhibition of human recombinant MAO-A assessed as hydrogen peroxide production at 50 uM. A digest of the protocol: as §1
Data set [5] has as its target T2, Amine oxidase [flavin-containing] B. Nature of the data set: Inhibition of human recombinant MAO-B assessed as hydrogen peroxide production at 20 uM.
Data set [6] has the same target. Nature of the data set: Inhibition of human MAO-B at 5 uM before washing.
For data set [7] the target is unchanged. Nature of the data set: Inhibition of human MAO-B at 5 uM after repeated washing.
Data set [8] addresses T1, Amine oxidase [flavin-containing] A. Nature of the data set: Inhibition of human recombinant MAO-A assessed as hydrogen peroxide production at 1 mM.
The target of data set [9] is T2, Amine oxidase [flavin-containing] B. Nature of the data set: Inhibition of human MAO-B at 20 uM after repeated washing.
For data set [10] the target is unchanged. Kind of data set: Inhibition of human MAO-B at 20 uM before washing.
Data set [11] deals with T1, Amine oxidase [flavin-containing] A. Kind of data set: Inhibition of human recombinant MAO-A assessed as hydrogen peroxide production.

The results in this text go back to ChEMBL document CHEMBL1138489, “Chalcones: a valid scaffold for monoamine oxidases inhibitors” (J Med Chem, 2009).

In general, IC50 refers to the midpoint of a concentration-inhibition curve.

`CC(C)=CCOc1ccc(C(=O)/C=C/c2ccc(C)cc2)c(O)c1`: the 50% inhibitory concentration (IC50) result in data set [1] was “Not Active”; in data set [2] it was 1030 nM. Besides, in the data set listed under Homo sapiens, the Ratio IC50 is greater than 19.

`O=C(/C=C/c1ccc(OCc2ccccc2)cc1)c1ccc(F)cc1`: the IC50 entry in [1] was “Not Active”; in data set [2], 500 nM. In addition, in the data set listed under Homo sapiens, the Ratio IC50 was greater than 40.

As for `O=C(NCCN1CCOCC1)c1ccc(Cl)cc1` [MOCLOBEMIDE], the IC50 entry in data set [3] was “Not Active”.

Regarding `O=C(/C=C/c1ccccc1)c1ccccc1` [CHALCONE], the concentration for half-maximal inhibition (IC50) result is “Not Active” in data set [1] and 1410 nM in data set [2]. Further, the Ratio IC50 in the data set listed under Homo sapiens is greater than 14.

In the case of `O=C(/C=C/c1ccc(Cl)cc1)c1ccc(O)cc1`, the Ratio IC50 in the data set filed under Homo sapiens is greater than 1610. For the same compound, the IC50 in data set [2] is 31 nM; in [4] it was “Not Active”.

Consider `COc1ccc(C(=O)/C=C/c2ccc(OCc3ccccc3)cc2)cc1`, for which the IC50 result in data set [1] is “Not Active”; in data set [2], 450 nM. The Ratio IC50 in the data set filed under Homo sapiens was greater than 44.

Consider `O=C(/C=C/c1ccc(Cl)cc1)c1ccccc1O`, for which the Ratio IC50 in the data set listed under Homo sapiens is greater than 312. In addition, the 50% inhibitory concentration (IC50) in data set [2] is 160 nM; in [4], “Not Active”.

With `COc1ccc(/C=C/C(=O)c2ccc(OCC=C(C)C)cc2O)cc1`, the concentration for half-maximal inhibition (IC50) result in data set [5] and in [1] was “Not Active” in each case.

Take `O=C(/C=C/c1ccc(Cl)cc1)c1ccc(F)cc1O`: in the data set filed under Homo sapiens, the Ratio IC50 was greater than 704. Besides, in data set [2], the midpoint of inhibition, the IC50, lay at 71 nM.

In the case of `COc1ccc(C(=O)/C=C/c2ccc(Cl)cc2)c(O)c1`, the figures for the “inhibition (INH)” value in [6] and in data set [7] were 59.13% and 60.26%, respectively.

Turning to `C#CCN(C)CCCOc1ccc(Cl)cc1Cl` [CLORGILINE], in data set [8], the IC50 result was “Not Active”.

As for `CC(C)=CCOc1ccc(C(=O)/C=C/c2ccccc2)c(O)c1` [CORDOIN], the “inhibition (INH)” value stood at 58.51% in data set [9] and 54.32% in data set [10]. Also, the IC50 entry was “Not Active” in [1] and 18800 nM in [2]. Further, in the data set listed under Homo sapiens, the Ratio IC50 is greater than 1.1.

With `CC(C)=CCOc1ccc(C(=O)/C=C/c2ccc(Cl)cc2)c(O)c1`, the IC50 result in data set [1] is “Not Active”; in data set [2] it was 1250 nM. For the same compound, the Ratio IC50 in the data set listed under Homo sapiens is greater than 16.

Turning to `CS(=O)(=O)c1ccc(C(=O)/C=C/c2ccc(Cl)cc2)cc1`, the IC50 entry in data set [1] was “Not Active”; in data set [2] it was 470 nM. Also, the Ratio IC50 in the data set listed under Homo sapiens is greater than 43.

As to `O=C(/C=C/c1ccc(Cl)cc1)c1ccc(O)cc1O`, the “inhibition (INH)” value is 55.12% in data set [6] and 61.38% in [7]. Moreover, in the data set listed under Homo sapiens, the Ratio IC50 was determined as 971. The 50% inhibitory concentration (IC50) in data set [11] was 4950 nM; in data set [2], 5.1 nM; in [8], “Not Active”.

Turning to `COc1ccc(C(=O)/C=C/c2ccc(Cl)cc2)cc1`, the concentration for half-maximal inhibition (IC50) result in data set [1] is “Not Active”; in data set [2], 54 nM. In the data set listed under Homo sapiens, the Ratio IC50 was greater than 370.

As for `O=C(/C=C/c1ccc(Cl)cc1)c1ccc(OCc2ccccc2)cc1`, the IC50 entry in data set [1] is recorded as “Not Active”.

Turning to `CC(C)=CCOc1ccc(C(=O)/C=C/c2ccc(OCc3ccccc3)cc2)c(O)c1`, the IC50 entry in data set [5] and in data set [1] was “Not Active” throughout.

Regarding `C#CCN(C)[C@H](C)Cc1ccccc1` [SELEGILINE], in data set [8], the half-maximal inhibitory concentration (IC50) result is listed as “Not Active”.
